Calls of active or inactive are those of the source. The calls are words filed in the database; no cut-off is given here.
Columns and labels:
[1] = biological target: T1, Proto-oncogene tyrosine-protein kinase Src (Homo sapiens, UniProt P12931); experiment: Inhibition of c-SRC assessed as residual activity using KVEKIGEGYYGVVYK as peptide substrate after 20 mins by scintillation counting
In short: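 Radiometric kinase assay: Src kinase ([…] stock diluted to 200 nM in kinase buffer) with peptide substrate (370 µM stock) and inhibitor from 10% DMSO dilution, in buffer with MgCl2, EDTA, DTT; started with 40 µM ATP plus 33P-γ-ATP, 20 min at 30 °C; stopped with 0.85% orthophosphoric acid, phosphocellulose filter capture, scintillation count. IC50 from sigmoidal variable-slope fit of mean data, at least two determinations; DMSO negative control.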

[2] = biological target: T1, Proto-oncogene tyrosine-protein kinase Src; experiment: Inhibition of c-SRC in human HCT116 cells assessed as phosphorylated FAK level after 5 hrs by Western blot assay; format: cell-based; settings: HCT-116
In short: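 HCT116 colon carcinoma cells seeded overnight, serum-starved, treated with inhibitors 5 h at 3 and 10 µM final; lysed in 2X Laemmli buffer, gradient SDS-PAGE, PVDF transfer. Phospho-FAK by anti-pTyr861, total FAK on separate blot; ratio by film densitometry.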

[3] = biological target: T1, Proto-oncogene tyrosine-protein kinase Src; experiment: Inhibition of c-SRC in EGF-stimulated human A431 cells assessed as phosphorylated STAT3 level by Western blot assay; format: cell-based; settings: A-431
In short: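 A431 epidermoid carcinoma cells starved overnight, stimulated 10 min with EGF (100 ng/ml), lysed in 2X Laemmli buffer; phospho-STAT3 detected with anti-pTyr705 antibody, total STAT3 on a separate blot; pSTAT3/total STAT3 ratio by densitometry of X-ray films. DMSO with EGF set as 100% phosphorylation; 4-anilinoquinoline-3-carbonitrile positive control.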

Fibroblast = experiment: Antitumor activity against Src-transformed fibroblasts xenograft model assessed as tumor growth inhibition at 50 mg/kg, ip after 7 days; format: functional, organism-based; set-up: dose 50 mg/kg
[4] = biological target: T1, Proto-oncogene tyrosine-protein kinase Src

T1 sequence (P12931 2-536 limits assumed): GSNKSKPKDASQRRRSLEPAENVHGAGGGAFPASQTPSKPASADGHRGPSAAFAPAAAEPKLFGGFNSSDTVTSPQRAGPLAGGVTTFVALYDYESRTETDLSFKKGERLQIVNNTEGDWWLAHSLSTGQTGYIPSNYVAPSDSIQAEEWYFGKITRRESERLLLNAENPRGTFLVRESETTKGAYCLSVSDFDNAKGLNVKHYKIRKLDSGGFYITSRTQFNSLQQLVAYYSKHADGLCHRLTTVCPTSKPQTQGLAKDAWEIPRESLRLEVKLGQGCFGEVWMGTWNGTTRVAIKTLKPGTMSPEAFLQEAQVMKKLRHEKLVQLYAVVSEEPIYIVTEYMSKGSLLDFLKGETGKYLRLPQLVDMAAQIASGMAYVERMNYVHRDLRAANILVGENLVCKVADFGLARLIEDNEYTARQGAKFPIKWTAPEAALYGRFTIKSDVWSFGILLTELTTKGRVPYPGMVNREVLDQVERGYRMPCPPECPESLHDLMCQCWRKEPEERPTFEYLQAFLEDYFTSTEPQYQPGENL

Row | SMILES | IC50 [1] [nM] | Activity [2] [µM] | other results
1 | CN(C)CCNc1cc(Cc2ccccc2)c2c(N)c(C(=O)N/N=C/c3cccn3C)sc2n1 | 40 | 3 | 
2 | CCCc1cc2c(N)c(C(=O)N/N=C/c3cccn3C)sc2nc1NCCN(C)C | 2080 |  | 
3 | Nc1c(C(=O)N/N=C/c2cccc3ccccc23)sc2ncccc12 | > 10000 |  | 
4 | Cc1cc(C(F)(F)F)nc2sc(C(=O)N/N=C/c3cccc4ccccc34)c(N)c12 | 1340 |  | 
5 | Cc1cc(NCCN(C)C)nc2sc(C(=O)N/N=C/c3cccc4ccccc34)c(N)c12 | 230 | > 10 | 
6 | Cc1cc(C)c2c(N)c(C(=O)N/N=C/c3cccc4ccccc34)sc2n1 | 269 |  | Activity [3]: 10 µM
7 | Cn1cncc1/C=N/NC(=O)c1sc2ncccc2c1N | 1300 |  | 
8 | COc1cc(Nc2c(C#N)cnc3cc4cc(OCCN5CCOCC5)c(OC)cc4cc23)c(Cl)cc1Cl |  |  | Activity (Fibroblast): Active
9 | CN(C)CCNc1cc(-c2ccccc2)c2c(N)c(C(=O)N/N=C/c3cccn3C)sc2n1 | 68 | 3 | 
10 | CN(C)CCNc1cc(-c2ccccc2)c2c(N)c(C(=O)N/N=C/c3cccc4ccccc34)sc2n1 | 107 | 3 | 
11 | Cc1cc(C)c2c(N)c(C(=O)N/N=C/c3cccn3C)sc2n1 | 840 |  | 
12 | CN(C)CCNc1cc(-c2ccccc2)c2c(N)c(C(=O)N/N=C/c3cncn3C)sc2n1 | 32 | 3 | 
13 | CN(C)CCNc1nc2sc(C(=O)N/N=C/c3cccn3C)c(N)c2cc1Cc1ccccc1 | 3870 |  | 
14 | O=C(Cc1ccc(-c2ccc(OCCN3CCOCC3)cc2)cn1)NCc1ccccc1 [TIRBANIBULIN] |  |  | IC50 [4]: 20 nM
15 | Cc1cc(NCCN(C)C)nc2sc(C(=O)N/N=C/c3cccn3C)c(N)c12 | 246 | 10 | 
16 | CCCc1cc(NCCN(C)C)nc2sc(C(=O)N/N=C/c3cccn3C)c(N)c12 | 63 | 10 | 
17 | Cc1cc(C(F)(F)F)nc2sc(C(=O)N/N=C/c3cncn3C)c(N)c12 | 330 | > 10 | 
18 | Cc1cc(C)c2c(N)c(C(=O)N/N=C/c3cncn3C)sc2n1 | 769 |  | Activity [3]: > 10 µM
19 | Cc1cc(C)c2c(N)c(C(=O)N/N=C/c3cccn3CCN(C)C)sc2n1 | > 10000 |  | 

Source: ChEMBL document CHEMBL1765001, “Synthesis and pharmacological evaluation of thieno[2,3-b]pyridine derivatives as novel c-Src inhibitors” (Bioorg Med Chem, 2011)
